CSN inh – inhibitors of CSN-mediated cullin deneddylation, primary screen, biochemical, fluorescence polarization, uHTS. Purified CSN, SCF-Nedd8-OG deneddylation. COP9 signalosome complex subunit 5 (Homo sapiens), Q92905. actives 0.38% (n = 360,000). inhibition, % at 12.5 µM;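 active = pattern-corrected inhibition above about 35%, with an unprinted fluorescence ratio check between 0.5 and 1.5, limit read from the data, passing the limit was not always enough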;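 also: 0% = enzyme with substrate and 100% = substrate without enzyme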
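Assay system: purified human Csn5 enzyme expressed in HEK293T cells; measure: % inhibition; also added: SCFSkp2-Nedd8OG substrate at 10 nM final; technique: fluorescence polarization; times: reaction 90 min, room temperature; medium: Tris buffer pH 7.5, NaCl, DTT, Tween-20, trehalose, ovalbumin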
HNF4A DNA FP – change in binding of human HNF4A to DNA, primary screen, biochemical, fluorescence polarization, FITC-DNA. Hepatocyte nuclear factor 4-alpha (Homo sapiens), P41235. 1 h. activity change, % at 10 µM. actives 0.3% (n = 360,000); in the data active = activity change above about 30%, passing the limit was not always enough
Target sequence (P41235 whole entry, looked up): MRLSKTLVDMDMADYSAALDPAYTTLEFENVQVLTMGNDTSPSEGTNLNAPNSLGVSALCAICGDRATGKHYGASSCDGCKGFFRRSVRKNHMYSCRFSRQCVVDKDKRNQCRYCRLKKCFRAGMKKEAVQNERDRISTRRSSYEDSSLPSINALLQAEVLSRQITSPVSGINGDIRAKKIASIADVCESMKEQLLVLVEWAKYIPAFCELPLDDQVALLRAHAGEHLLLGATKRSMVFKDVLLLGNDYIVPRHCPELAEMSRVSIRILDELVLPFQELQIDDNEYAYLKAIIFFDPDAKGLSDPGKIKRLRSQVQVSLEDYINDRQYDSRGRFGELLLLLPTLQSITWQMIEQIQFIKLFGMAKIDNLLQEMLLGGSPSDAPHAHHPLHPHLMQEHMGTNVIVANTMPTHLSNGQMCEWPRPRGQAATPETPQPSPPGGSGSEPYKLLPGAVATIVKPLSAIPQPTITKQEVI
Myeloid diff MLP – induction of myeloid progenitor differentiation, primary screen, cell-based, flow cytometry, MLPCN library; ER-HoxA9 myeloid progenitors, lysozyme-GFP differentiation; calls only at 10 µM; actives 1% (n = 360,000);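 active = normalized GFP-positive differentiation at or above the plate's own cutoff, the solvent-only control mean plus 3 SD; inconclusive = no clear call, values can overlap the other calls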;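 also: cells exposed to compound for four days before flow analysis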
Granule exo inh – LAMP-1 surface exposure blockers, TALL-104 cells – cell-based, flow cytometry, MLPCN library, primary screen. TALL-104 LAMP-1 surface exposure; cells stimulated with thapsigargin and PMA. inhibition, % at 10 µM. actives 0.66% (n = 360,000);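 active = inhibition above about 55%, limit read from the data; inconclusive = no clear call, values can overlap the other calls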
Myeloid diff – inducers of myeloid progenitor differentiation, confirmation, cell-based, GFP/Mac1 flow cytometry, cherry pick 01; shares compounds with Myeloid diff MLP; ER-HoxA9 myeloid progenitors, GFP/Mac1 double-positive flow; calls only; actives 2% (n = 2,300);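 active = share of green or green-and-red cells above 9 and 9% in run 1 or 4 and 3% in run 2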
GFP autofluor – counter-screen for myeloid differentiation promoters: compound fluorescence. shares compounds with Myeloid diff MLP. ER-HoxA9 myeloid progenitors, no estrogen, GFP autofluorescence flow cytometry; vehicle wells 0%, positive control 100%. fluorescence response, % (no concentration beside the values). actives 7.4% (n = 2,300);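 active = over 5% cells positive for green fluorescent reporter, or over 2% positive for both it and APC stain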;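 also: range taken on the double positive population between DMSO and positive control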
Starred values were filed as active, the others as inactive; i = inactive; ? = inconclusive; · = not tested or not shown; + = active, no number. Rows were chosen to be rich in hits. Some 2.2% of all compounds tested hit in one or more screens of this group.

SMILES	CSN inh	HNF4A DNA FP	Myeloid diff MLP	Granule exo inh	Myeloid diff	GFP autofluor
O=C(O)Cc1ccc(C(=O)c2ccccc2)s1	1	-2	i	0	·	·
COC(=O)c1c(NC(=O)CSc2nnnn2-c2ccccc2)sc2c1CCC(C)C2 (centres undefined)	4	2	i	4	·	·
CCOC(=O)C1CCN(C(=O)COC(=O)/C=C/c2ccc([N+](=O)[O-])cc2)CC1	1	-1	i	-1	i	2
COc1ccc(CCNC(=O)C2CCCN2S(=O)(=O)c2cccc3nsnc23)cc1OC (centres undefined)	2	1	i	-3	·	·
CCN(CC)C(=O)CSc1nc(-c2ccco2)cc(C(F)(F)F)c1C#N	2	1	i	5	·	·
COc1ccccc1-c1ccc2c(c1)O[C@@H](CN(C)C(=O)Nc1cccc(F)c1)[C@H](C)CN([C@H](C)CO)S2(=O)=O	2	4	i	4	i	2
COc1ccc(N/C=C2/CCCCC2=O)cc1	-4	2	i	0	i	1
O=C(c1ccc(S(=O)(=O)Cc2ccccc2F)c([N+](=O)[O-])c1)N1CCCCCC1	1	-4	i	-1	·	·
CCN1CCc2c(sc(NC(=S)NC(=O)c3ccco3)c2C(N)=O)C1	9	12	i	-7	i	3
Cc1c(OCC(=O)NCc2ccccn2)ccc2c(-c3ccccc3)cc(=O)oc12	1	1	+	0	i	0
COc1cc(/C=C(\C#N)C(=O)Nc2cccc(C(=O)O)c2)ccc1OCc1ccc(F)cc1	5	1	i	-4	·	·
CN=C1SC(CC(=O)Nc2cccc(C(F)(F)F)c2)C(=O)N1C (centres undefined)	1	0	i	-2	i	0
Cc1nc(SCC(=O)NCC2CCCO2)c2cc(-c3ccccc3)sc2n1 (centres undefined)	-1	8	i	1	i	0
CC1N(C)c2cc(NC(=O)c3ccco3)c(P(=O)(Nc3ccc([N+](=O)[O-])cc3)N3CCOCC3)cc2C1(C)C (centres undefined)	11	0	i	7	·	·
CC(OC(=O)/C=C/c1ccc2ccccc2n1)C(=O)Nc1ccc(S(N)(=O)=O)cc1 (centres undefined)	2	1	i	3	i	0
N/C(=N\OC(=O)Nc1ccccc1)c1ncc(C(F)(F)F)cc1Cl	-8	4	i	-4	·	·
Cc1nc(SCc2nc3ccc(Cl)cc3[nH]2)c2oc3ccccc3c2n1	2	6	i	-6	·	·
Cc1ccc(C)n1NC(=O)c1cccs1	21	9	i	-1	i	0
Cc1cc(C)cc(N=C2NC(=O)/C(=C/c3cccs3)S2)c1	-1	0	i	0	·	·
Clc1cc(Cl)cc(Nc2ccccc2CN(C/C=C/c2ccc3c(c2)OCO3)Cc2ccccc2)c1	-2	-4	i	-2	i	0
O=C(Cc1ccccc1F)OCN1C(=O)c2ccccc2C1=O	5	2	i	1	·	·
CCN(CC)CCN(C(=O)/C=C/c1cccs1)c1nc2ccc(C)cc2s1	2	6	?	4	·	·
COc1cc(/C=C2/SC(=O)NC2=O)ccc1Oc1ccc([N+](=O)[O-])cc1[N+](=O)[O-]	13	0	+	4	i	1
Cc1c2ccccc2nc2c(F)c(NCCO)c(F)c(F)c12	10	-35	+	-2	i	78*
CCCCN(C(=O)c1nn(C)c(=O)c2ccccc12)c1c(N)n(CC(C)C)c(=O)[nH]c1=O	-4	4	i	-6	·	·
SMILES	CSN inh	HNF4A DNA FP	Myeloid diff MLP	Granule exo inh	Myeloid diff	GFP autofluor
CCOc1ccccc1C(=O)Nn1c(C2CCC2)nc2ccccc2c1=O	5	-3	+	-6	i	0
Cc1cccc(C)c1NC(=O)CNC(=O)c1ccc(COc2ccccc2)o1	-6	5	i	15	·	·
O=C(COC(=O)c1ccc(S(=O)(=O)N2CCCCCC2)cc1)NCc1ccc(Cl)cc1	-4	2	i	-1	·	·
CCCCc1nnc(NC(=O)CCN2C(=O)C3CC=CCC3C2=O)s1 (centres undefined)	-2	6	i	2	·	·
O=C(O)/C=C/c1ccc2ccccc2n1	-2	-1	i	1	·	·
O=C(CCc1nnc(Cc2c[nH]c3ccccc23)o1)NCC1CC12CCCCC2 (centres undefined)	0	0	i	-5	i	1
O=c1[nH]c(Cc2ccccc2)nc2c1oc1ccccc12	1	4	i	0	·	·
Cc1cc(N2CCN(C(=O)c3[nH]c(C(F)(F)F)nc3-c3ccccc3)CC2)c2ccccc2n1	1	2	i	2	i	82*
CCN(CC)c1ccc(C=C(c2nnnn2-c2ccc(C)cc2)c2nnnn2-c2ccc(C)cc2)cc1	9	20	i	0	i	2
CC1(C)CCc2cc(S(=O)(=O)N3CCN(S(=O)(=O)c4c(F)cccc4F)CC3)ccc2O1	3	-3	i	-1	·	·
CN(c1ccc(C(=O)NCc2ccncc2)cc1)S(=O)(=O)c1ccc(Cl)cc1	-2	5	i	-5	·	·
Cc1cc(C)cc(N(CC(=O)NCC2CCCO2)C(=O)CCC(=O)Nc2nccs2)c1 (centres undefined)	4	3	i	-5	·	·
COc1cccc(-c2cc(C(=O)NCc3ccc(Cl)cc3)no2)c1	2	5	i	-2	i	0
CCN(CC)S(=O)(=O)c1cccc(C(=O)Nc2ccc3c(c2)OCO3)c1	1	1	i	1	i	0
COCC(=O)Nc1c(C(=O)Nc2cccc(OC)c2)oc2ccccc12	0	-2	i	-5	i	0
O=C(CN1C(=O)NC2(CCCCC2)C1=O)Nc1ccccc1Cl	2	-1	i	6	i	0
CCCC1=[N+](CC(=O)c2ccc(Br)cc2)CCn2cccc21	11	7	i	-6	i	3
Cc1ncc(CSc2ccc(Cl)cc2)c(CO)c1O	4	-1	i	41	·	·
CCN(CC)C(=O)c1ncn2c1c(=O)[nH]c1ccccc12	-4	-1	i	0	·	·
O=c1oc(-c2cccs2)nc2c1cnn2-c1ccccc1	9	-1	i	14	i	1
CCCc1nc2c3ccccc3ccn2c1Cc1ccc(OC)cc1C	26	43*	+	-3	+	1
